# Screening data: PubChem, several laboratories
# FXN GAA850 act: activators of GAA850 frataxin (FXN) promoter. HEK293 lucGAA850 FXN promoter luciferase reporter, 24 h; percent of 10 µM SAHA response. activation, % at 6 µM. actives 0.56% (n = 360,000);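 active = activation above the average of all compounds screened plus 3 SD, cutoff fixed separately per campaign, cut at about 7.5% in these data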;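 also: 0% = DMSO wells and 100% = 10 µM SAHA wells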
# AHR activator: human AHR activation. P35869. AHR-responsive luciferase reporter cells, luminescence. activation, % at 5 µM. actives 2.5% (n = 320,000); in the data active = activation above about 47%;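 also: 0% = vehicle wells and 100% = reference agonist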
# CTSL1 counter-1: counter-screen for PFM18AAP inhibitors: inhibitors of F. hepatica cathepsin L1. actives 0.49% (n = 300,000). recombinant F. hepatica cathepsin L1, Z-Leu-Arg-MCA fluorescence. inhibition, % at 5.96 µM. AID 1906;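 active = inhibition above the mean of all tested compounds plus 3 SD, set per screening campaign, cut at about 17% in these data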;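 also: 0% = plate median of test compound wells and 100% = 1 µM Z-Phe-Ala-diazomethylketone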
# HDAC3 inhib: inhibitors of human histone deacetylase 3; O15379; recombinant HDAC3, fluorogenic peptide/trypsin coupled, fluorescence; inhibition, % at 8.3 µM; actives 0.15% (n = 320,000); AID 2718; in the data active = inhibition above about 26%, passing the limit was not always enough; inconclusive = no clear call, values can overlap the other calls
# Target sequence (O15379 whole entry, looked up): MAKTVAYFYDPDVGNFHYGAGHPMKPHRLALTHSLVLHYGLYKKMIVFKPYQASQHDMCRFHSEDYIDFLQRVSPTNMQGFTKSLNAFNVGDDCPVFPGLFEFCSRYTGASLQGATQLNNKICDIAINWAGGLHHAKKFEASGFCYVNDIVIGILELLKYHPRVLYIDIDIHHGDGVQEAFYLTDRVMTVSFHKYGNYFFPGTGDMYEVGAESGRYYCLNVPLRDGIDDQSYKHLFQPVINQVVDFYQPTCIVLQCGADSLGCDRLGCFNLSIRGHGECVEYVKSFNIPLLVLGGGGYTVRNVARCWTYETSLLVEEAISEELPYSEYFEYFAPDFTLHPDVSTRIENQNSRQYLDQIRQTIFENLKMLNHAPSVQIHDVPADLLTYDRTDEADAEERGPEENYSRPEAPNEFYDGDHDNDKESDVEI
# PfM18AAP inh-1: blocks P. falciparum M18 aspartyl aminopeptidase. inhibition, % at 7.35 µM. recombinant PfM18AAP, H-Glu-NHMec fluorogenic cleavage. actives 1.2% (n = 290,000);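 active = inhibition above the campaign mean inhibition over all tested compounds plus 3 SD, cut at about 28% in these data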;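 also: 0% = plate median of test compound wells and 100% = 2 mM ZnCl2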
# SENP1 inh: SENP1 (human) catalytic domain inhibition; Q9P0U3; recombinant SENP1 catalytic domain, CyPet-SUMO1-YPet FRET cleavage; inhibition, % at 10 µM; actives 0.21% (n = 360,000);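 active = inhibition at least 30% at 10 µM, raw YFP signal under a set limit, fluorescence ratio 0.5 to 1.5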;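 also: 0% = enzyme with DMSO and 100% = no enzyme wells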
# Target sequence (Q9P0U3 419-644 limits assumed): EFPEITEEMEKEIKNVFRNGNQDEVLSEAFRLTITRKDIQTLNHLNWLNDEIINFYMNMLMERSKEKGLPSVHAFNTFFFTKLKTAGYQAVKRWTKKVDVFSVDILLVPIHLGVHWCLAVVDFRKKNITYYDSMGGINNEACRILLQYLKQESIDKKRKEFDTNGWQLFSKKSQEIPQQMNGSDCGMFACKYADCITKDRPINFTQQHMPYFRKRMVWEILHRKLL
#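 Test system: recombinant human SENP1 catalytic domain, His6-tagged / Medium: pH 8 Tris buffer with EDTA, NaCl, BME, BSA, NP40, catalase / Also added: SUMO1 FRET substrate flanked by Cypet and Ypet, 25 nM / Times: 50 min reaction at room temperature / Signal: FRET, CFP and YFP emission / Control set: no-enzyme low control and enzyme-plus-DMSO high control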
# PfM18AAP inh-2: confirmation of Plasmodium falciparum M18 aspartyl aminopeptidase inhibitors. AID 2170. actives 28% (n = 2,400). recombinant PfM18AAP, H-Glu-NHMec fluorogenic cleavage. inhibition, % at 7.35 µM. shares compounds with PfM18AAP inh-1;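 active = mean inhibition over replicate wells above the hit cutoff set for the earlier primary screen, cut at about 29% in these data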;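 also: 0% = median of test compound wells and 100% = 2 mM ZnCl2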
# CTSL1 counter-2: Cathepsin L (human) inhibition, confirmation; shares compounds with PfM18AAP inh-1; purified cathepsin L1, Z-Leu-Arg-MCA fluorescence; inhibition, % at 5.96 µM; 2,400 tested, under 10 active;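 active = average inhibition across replicates above the hit cutoff set in the earlier primary screen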;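 also: 0% = median of test compound wells and 100% = Z-Phe-Ala-diazomethylketone 1 µM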
# Starred values were filed as active, the others as inactive; u = inconclusive; x = no result shown. Only some compounds are listed: those with a hit (about 4.2% of all), similar ones and a draw of the others.
SMILES,FXN GAA850 act,AHR activator,CTSL1 counter-1,HDAC3 inhib,PfM18AAP inh-1,SENP1 inh,PfM18AAP inh-2,CTSL1 counter-2
O=S(=O)(NNc1cccc(Cl)n1)c1ccc(Cl)cc1,2,x,x,x,72*,0,49*,-1
COC(=O)C(C(=O)OC)C(CC(=O)c1ccc(C)cc1)c1cc(OC)c(OC)c(OC)c1 (centres undefined),4,3,-6,-4,2,3,x,x
O=[N+]([O-])c1ccc2[nH]nc(-c3ccccc3)c2c1,2,-1,3,1,0,2,x,x
O=C(c1cc(C2CCCCN2S(=O)(=O)c2ccc(F)cc2F)on1)N1CCOCC1 (centres undefined),-1,x,x,x,x,0,x,x
Cc1cc(C)c2c(N)c(C(=O)NNC(=O)c3ccccc3)sc2n1,5,15,2,-10,44*,-12,12,-1
COc1cc(OC)c(-c2sc(Nc3ccccc3)n[n+]2-c2ccc(F)cc2)cc1OC,2,5,2,3,-2,1,x,x
Cc1ccc(N(CC(=O)NCc2ccccc2)C(=O)c2csnn2)cc1,3,0,0,3,-6,2,x,x
Clc1ccccc1CNCc1ccc2c(c1)OCO2,1,x,x,x,x,-1,x,x
Cc1nn(-c2ccccc2)c2c1C(c1ccc([N+](=O)[O-])cc1)C(C#N)=C(N)O2 (centres undefined),0,2,-3,1,28,3,0,-1
O=C1CSC(=S)N1/N=C/c1ccc2c(c1)OCCO2,1,5,2,4,34*,-1,-9,0
CCOc1ccccc1/C=N/Nc1nc2c(N)ncnc2n1[C@H]1O[C@@H](CO)[C@H](O)[C@@H]1O,2,1,-1,4,36*,-1,-25,4
CC1=CC(C)(C)N(C(=O)CSc2ncn[nH]2)c2ccccc21,0,-3,-4,-4,54*,0,-42,2
Cc1ccc(NC(=O)c2ccccc2Cl)c(Cl)c1,2,16,-1,-3,-4,0,x,x
COc1ccc(CNC(=O)CSc2ncn[nH]2)cc1OC,1,3,2,1,34*,1,17,-4
CC(C)C(=O)N(c1ccc2oc(=O)sc2c1)S(=O)(=O)c1cccs1,0,3,3,-1,37*,1,-10,2
CCc1nc2ccc(C(=O)NCCCn3ccnc3)cn2c1N(CC)CCOC,-2,x,x,x,x,0,x,x
CC(=NCc1ccncc1)C1=C(O)c2ccccc2C1=O,x,x,x,x,7,x,x,x
O=C(O)c1ccccc1NS(=O)(=O)c1cccc(-n2sc3ccccc3c2=O)c1,-1,9,4,54*,62*,-3,50*,-4
O=C1C2Sc3[nH]c(=O)sc3C(c3ccccc3)C2C(=O)N1c1ccc(Cl)cc1 (centres undefined),-1,3,-3,5,36*,7,-15,-4
CCCNC(=O)Cn1sc2nc(C)cc(C)c2c1=O,-3,2,1,14,58*,-1,30*,1
Nc1nncn1C(=O)c1cccs1,2,1,4,9,40*,2,49*,-5
O=C(NNC(=S)NCc1ccccc1)c1ccc2c(c1)OCO2,0,2,-2,-9,4,-1,x,x
O=c1oc2ccccc2cc1-c1nnc(NCc2ccco2)s1,7,-9,2,-10,38*,-22,-38,4
C[C@H]1COc2cc(N3CCC[C@H]3CO)ccc2S(=O)(=O)N1,x,x,x,x,x,-1,x,x
Nc1ccc(C(=O)Oc2ccc([N+](=O)[O-])cc2)c(O)c1,x,1,2,5,19,x,-52,-3
SMILES,FXN GAA850 act,AHR activator,CTSL1 counter-1,HDAC3 inhib,PfM18AAP inh-1,SENP1 inh,PfM18AAP inh-2,CTSL1 counter-2
COc1cc(/C=N/N2CCN(Cc3ccc(C)cc3)CC2)cc(OC)c1O,2,0,0,8,47*,-7,4,1
CC1(C(=O)Nc2ccc3[nH]ncc3c2)CCN1C(=O)C/C=C/c1ccccc1 (centres undefined),0,x,x,x,x,1,x,x
CC1(C)OC2C(CO)OC(n3cnc4c(=S)nc[nH]c43)C2O1 (centres undefined),1,0,3,13,32*,1,-30,-5
Cc1ccc(-c2csc3n[nH]c(=S)n23)cc1,0,0,0,17,63*,3,52*,0
Cc1ccc(-n2c(O)c(/C=N/c3ncn[nH]3)c3ccccc3c2=O)cc1,0,-7,0,-8,37*,-9,-16,6
O=C(NNC(=O)c1cccs1)Nc1cccc(Cl)c1,0,13,2,-4,60*,4,20,3
C=CCC(=O)N1CCCC(CCC(=O)NCc2ccccc2F)C1 (centres undefined),0,-1,-6,-5,0,-1,x,x
C#CCOc1ccccc1/C=N/NC(=O)c1ccccc1OCc1ccccc1,-3,43,3,-4,-7,0,x,x
Nn1cnnc1N/N=C/c1ccc(Cl)cc1Cl,0,x,x,3,48*,3,-21,1
CC(=O)Nc1cc2c(cc1[N+](=O)[O-])-c1ccccc1C2=NO,3,x,x,x,x,19,x,x
Cc1ccccc1-c1nc2cc(N)ccc2o1,2,4,1,-1,-1,-26,x,x
CNC(=S)NNC(=O)c1cn(C)nc1C,2,6,-2,-4,32*,-2,19,-4
O=[N+]([O-])c1ccc(N/N=C/c2cccc(O)c2O)c(S(=O)(=O)N2CCOCC2)c1,5,-1,2,-2,42*,-55,38*,0
CCOC(=O)[C@]12CCC=C1N(Cc1cccc3ccccc13)C(=O)[C@H](CC(=O)N1CCN(C(=O)c3ccco3)CC1)C2,x,x,x,x,x,2,x,x
O=C(Nc1ccc2c(c1)OCO2)c1cc(C2CCCCN2C(=O)c2ccc(Cl)cc2)on1 (centres undefined),-1,x,x,x,x,2,x,x
Cc1nnc(NNS(=O)(=O)c2ccc(Cl)cc2)[nH]c1=O,3,6,0,-1,72*,1,60*,-9
Cc1c(NS(=O)(=O)c2ccc(NC(=O)CCC(=O)O)cc2)c(=O)n(-c2ccccc2)n1C,-1,0,-6,-1,0,1,x,x
CCc1nc2c(OCC(=O)C(C)(C)C)cccn2c1N(C)C(=O)c1ccc(C)cc1,0,x,x,x,x,-2,x,x
CCCCc1nn2c(N)c(/C=C3\C=Nc4ccccc43)c(=O)nc2s1,2,8,5,-4,1,-150,x,x
CN(C)S(=O)(=O)c1cccc(C(=O)C2=C3SC=C(c4ccccc4)N3CC2)c1,2,6,2,-2,34*,-40,-13,-4
